From ChEMBL document CHEMBL1124599, “Synthesis and structure-activity relationships of a novel class of 5-lipoxygenase inhibitors. 2-(Phenylmethyl)-4-hydroxy-3,5-dialkylbenzofurans: the development of L-656,224” (J Med Chem, 1989)

What was measured:
Rattus norvegicus [1] = species on record: Rattus norvegicus; experiment: Inhibition of hyperalgesia response induced by subplantar injection of platelet-activating factor in rat; assay type: functional
Rattus norvegicus [2] = experiment: Inhibition of antigen (IgE) induced bronchoconstriction in hyperreactive inbred rats at a dose of 1.5 mg/kg; assay type: functional
How it was run: (§1)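 Inbred hyperreactive rats receive compound orally 4 h before antigen, as a suspension in 0.4% methocel/0.5% Tween 80 (10 mL/kg). Methysergide (3 μg/kg iv) is given 5 min before ovalbumin aerosol challenge. Respiration is recorded by pneumotachograph. Percent inhibition is reduction in dyspnea duration versus vehicle controls, with Student's t test. ED50 is derived by linear regression.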

Rattus norvegicus [3] = experiment: Inhibition of antigen (IgE) induced bronchoconstriction in hyperreactive inbred rats at a compound dose of 0.5 mg/kg; assay type: functional; how it was run: as §1
Saimiri sciureus = experiment: Inhibition of increase in pulmonary resistance and decrease in dynamic compliance of ascaris antigen-induced bronchoconstriction in squirrel monkeys at 0.25 mg/kg compound concentration
Rattus norvegicus [4] = experiment: Effect of antigen-induced dyspnea in hyperreactive inbred rats at 0.5 mg/kg of compound concentration; assay type: functional; how it was run: as §1
Rattus norvegicus [5] = experiment: Inhibition of antigen (IgE) induced bronchoconstriction in hyperreactive inbred rats at a compound dose of 0.15 mg/kg; assay type: functional; how it was run: as §1
[6] = molecular target: T1, Polyunsaturated fatty acid 5-lipoxygenase (Rattus norvegicus, UniProt P12527); experiment: Concentration required for 50 % inhibition of arachidonic acid oxidation by rat 5-lipoxygenase
T1 sequence (P12527 whole entry): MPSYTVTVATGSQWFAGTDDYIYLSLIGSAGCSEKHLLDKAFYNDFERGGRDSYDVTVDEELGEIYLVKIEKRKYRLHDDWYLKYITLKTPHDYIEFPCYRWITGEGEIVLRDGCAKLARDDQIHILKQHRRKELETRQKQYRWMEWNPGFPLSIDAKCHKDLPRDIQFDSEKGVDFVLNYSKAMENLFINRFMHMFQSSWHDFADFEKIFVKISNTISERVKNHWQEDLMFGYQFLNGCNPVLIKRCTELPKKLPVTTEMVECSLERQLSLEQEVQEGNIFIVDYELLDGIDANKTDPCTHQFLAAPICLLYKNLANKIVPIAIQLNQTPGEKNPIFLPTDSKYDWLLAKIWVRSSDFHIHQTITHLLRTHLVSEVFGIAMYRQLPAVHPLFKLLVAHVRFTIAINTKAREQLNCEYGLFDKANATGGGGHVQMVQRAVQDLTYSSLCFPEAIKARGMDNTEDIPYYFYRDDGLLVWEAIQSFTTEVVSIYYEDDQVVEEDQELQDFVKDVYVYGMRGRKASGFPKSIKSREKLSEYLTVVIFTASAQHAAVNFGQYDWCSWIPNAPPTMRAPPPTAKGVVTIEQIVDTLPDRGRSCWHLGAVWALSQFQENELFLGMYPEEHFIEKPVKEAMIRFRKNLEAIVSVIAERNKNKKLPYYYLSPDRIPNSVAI
How it was run: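 Rat PMN leukocyte 10000g supernatant is used as the enzyme. Incubation is run in 25 mM Na+/K+ phosphate pH 7.3 with 1 mM ATP, 0.5 mM CaCl2 and 0.5 mM mercaptoethanol. Inhibitor from DMSO (500-fold stock) is preincubated 2 min at 37°C. [14C]arachidonic acid is added to 10 μM final for 10 min at 37°C. Conversion to 5-HETE and 5,12-diHETEs is read by TLC radioscan. IC50 is derived by linear regression.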

[7] = molecular target: T2, Seed linoleate 13S-lipoxygenase-1 (Glycine max, UniProt P08170); experiment: Inhibitory activity towards soybean lipoxygenase
T2 sequence (P08170 whole entry): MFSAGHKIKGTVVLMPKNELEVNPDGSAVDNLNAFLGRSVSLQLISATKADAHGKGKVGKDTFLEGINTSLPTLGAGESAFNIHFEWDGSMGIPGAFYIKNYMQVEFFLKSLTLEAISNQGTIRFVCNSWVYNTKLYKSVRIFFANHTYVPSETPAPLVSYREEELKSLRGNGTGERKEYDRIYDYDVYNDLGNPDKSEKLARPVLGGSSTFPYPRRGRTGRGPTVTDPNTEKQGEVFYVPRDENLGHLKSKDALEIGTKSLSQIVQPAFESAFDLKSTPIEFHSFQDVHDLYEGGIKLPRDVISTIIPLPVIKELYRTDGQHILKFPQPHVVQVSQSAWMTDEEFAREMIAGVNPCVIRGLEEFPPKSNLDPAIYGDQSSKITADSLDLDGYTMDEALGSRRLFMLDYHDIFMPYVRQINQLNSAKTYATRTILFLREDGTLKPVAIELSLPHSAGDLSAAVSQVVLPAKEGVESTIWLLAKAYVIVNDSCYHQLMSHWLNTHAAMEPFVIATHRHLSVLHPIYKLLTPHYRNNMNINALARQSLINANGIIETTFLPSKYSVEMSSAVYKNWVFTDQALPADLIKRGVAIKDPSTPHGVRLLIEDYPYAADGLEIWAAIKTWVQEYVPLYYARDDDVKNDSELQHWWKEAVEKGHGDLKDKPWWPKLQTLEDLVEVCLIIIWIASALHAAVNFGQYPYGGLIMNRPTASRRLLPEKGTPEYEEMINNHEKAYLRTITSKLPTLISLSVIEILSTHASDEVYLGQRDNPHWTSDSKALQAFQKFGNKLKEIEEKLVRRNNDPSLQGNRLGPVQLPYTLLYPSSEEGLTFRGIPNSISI

Rattus norvegicus [8] = experiment: Effect of antigen-induced dyspnea in hyperreactive inbred rats at 1.5 mg/kg of compound concentration; assay type: functional; how it was run: as §1
[9] = molecular target: T3, Polyunsaturated fatty acid 5-lipoxygenase (Homo sapiens, UniProt P09917); experiment: Concentration required for 50 % inhibition of leukotriene B4 production in human PMN compared with controls in the absence of compound; assay type: functional
T3 sequence (P09917 whole entry): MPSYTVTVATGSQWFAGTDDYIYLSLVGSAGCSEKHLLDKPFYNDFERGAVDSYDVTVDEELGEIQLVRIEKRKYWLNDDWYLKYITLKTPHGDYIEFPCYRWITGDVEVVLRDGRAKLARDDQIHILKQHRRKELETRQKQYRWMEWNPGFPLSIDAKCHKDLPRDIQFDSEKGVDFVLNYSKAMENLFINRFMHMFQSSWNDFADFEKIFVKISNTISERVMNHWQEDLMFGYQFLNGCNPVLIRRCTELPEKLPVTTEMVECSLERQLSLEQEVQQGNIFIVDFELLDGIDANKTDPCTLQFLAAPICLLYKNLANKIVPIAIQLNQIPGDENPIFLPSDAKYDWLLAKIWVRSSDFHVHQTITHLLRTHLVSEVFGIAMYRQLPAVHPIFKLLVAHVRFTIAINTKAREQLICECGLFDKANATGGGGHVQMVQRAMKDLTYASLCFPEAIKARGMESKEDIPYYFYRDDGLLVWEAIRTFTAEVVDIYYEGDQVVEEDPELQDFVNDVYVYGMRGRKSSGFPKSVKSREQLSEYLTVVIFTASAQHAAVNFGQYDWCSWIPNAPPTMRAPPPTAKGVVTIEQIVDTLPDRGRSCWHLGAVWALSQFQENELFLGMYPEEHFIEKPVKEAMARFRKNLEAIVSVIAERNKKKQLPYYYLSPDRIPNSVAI
How it was run: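 Human PMN are isolated from citrated venous blood by dextran sedimentation, Ficoll-Hypaque and NH4Cl lysis. Cells (5×10^5/mL in HHBSS) are warmed 10 min at 37°C and given compound in DMSO for 2 min. They are stimulated with A23187 (10 μM) for 5 min and stopped with methanol. LTB4 is measured by radioimmunoassay.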

Rattus norvegicus [10] = experiment: Inhibition of antigen (IgE) induced bronchoconstriction in hyperreactive inbred rats at a compound dose of 5.0 mg/kg; assay type: functional; how it was run: as §1
Rattus norvegicus [11] = experiment: Inhibition of antigen (IgE) induced bronchoconstriction in hyperreactive inbred rats at a compound dose of 1.5 mg/kg; assay type: functional; how it was run: as §1

IC50 [6]	IC50 [9]	Structure (SMILES)	further results
36 nM	–	CCCc1cc(Cl)c2oc(Cc3ccc(OC)cc3)c(C)c2c1O	AD100 (Rattus norvegicus [1]): 1.5 mg/kg; inhibition in vivo at 1.5 mg/kg (Rattus norvegicus [2]): 56%; inhibition in vivo at 0.5 mg/kg (Rattus norvegicus [3]): 48%; inhibition in vivo at 0.25 mg/kg (Saimiri sciureus): > 85%; ED50 (Rattus norvegicus [4]): 0.7 mg/kg; inhibition in vivo at 0.15 mg/kg (Rattus norvegicus [5]): 36%; IC50 [7]: 30000 nM
130 nM	31 nM	CCCc1ccc2oc(Cc3ccc(OC)cc3)c(C)c2c1O	inhibition in vivo at 1.5 mg/kg (Rattus norvegicus [2]): 64%; inhibition in vivo at 0.5 mg/kg (Rattus norvegicus [3]): 55%; ED50 (Rattus norvegicus [8]): < 0.5 mg/kg; inhibition in vivo at 5 mg/kg (Rattus norvegicus [10]): 66%
–	46 nM	COc1ccc(Cc2oc3c(Cl)cc(C)c(O)c3c2C)cc1	–
161 nM	76 nM	COc1ccc(Cc2oc3c(Cl)cc(CCCO)c(O)c3c2C)cc1	inhibition in vivo at 0.5 mg/kg (Rattus norvegicus [3]): 58%; inhibition in vivo at 0.15 mg/kg (Rattus norvegicus [5]): 39%
140 nM	12 nM	CCCc1cc(C)c2oc(Cc3ccc(OC)cc3)c(C)c2c1O	inhibition in vivo at 5 mg/kg (Rattus norvegicus [10]): 55%; inhibition in vivo at 1.5 mg/kg (Rattus norvegicus [11]): 49%
–	291 nM	CCOCc1cc(Cl)c2oc(Cc3ccc(OC)cc3)c(C)c2c1O	–
–	105 nM	CCCc1cc(Cl)c2oc(Cc3ccc(OCC(=O)O)cc3)c(C)c2c1O	inhibition in vivo at 1.5 mg/kg (Rattus norvegicus [2]): 28%
2070 nM	574 nM	COc1ccc(Cc2oc3cccc(O)c3c2C)cc1	–
–	26 nM	CCCc1cc(Cl)c2oc(Cc3ccc(Cl)cc3)c(C)c2c1O	–
–	30 nM	CCCc1cc(Cl)c2oc(Cc3ccccc3)c(C)c2c1O	–
–	13 nM	CCCc1cc(Cl)c2oc(Cc3ccc(OC)cc3OC)c(C)c2c1O	–
–	20 nM	CCCc1cc(Cl)c2oc(Cc3ccc(OC)cc3)c(CCC)c2c1O	–
–	2130 nM	COc1ccc(Cc2oc3c(Cl)cc(CCC(=O)O)c(O)c3c2C)cc1	inhibition in vivo at 1.5 mg/kg (Rattus norvegicus [2]): 11%
–	20 nM	C=CCc1cc(Cl)c2oc(Cc3ccc(OC)cc3)c(C)c2c1O	–
–	99 nM	COc1ccc(Cc2oc3c(Cl)cc(C(C)(C)C)c(O)c3c2C)cc1	inhibition in vivo at 1.5 mg/kg (Rattus norvegicus [2]): 32%
129 nM	7 nM	CCCc1cc(F)c2oc(Cc3ccc(OC)cc3)c(C)c2c1O	–
2000 nM	376 nM	COc1ccc(Cc2oc3c(Cl)ccc(O)c3c2C)cc1	–
–	860 nM	COc1ccc(Cc2oc3c(Cl)cc(Cl)c(O)c3c2C)cc1	–
